Results taken from ChEMBL document CHEMBL3804761, “Synthesis of a stable and orally bioavailable englerin analogue” (Bioorg Med Chem Lett, 2016).

Columns and labels:
Format in all cases: functional
[1] = tested on: NCI-H226; test: Growth inhibition of human NCI-H226 cells incubated for 48 hrs by sulforhodamine B assay; conditions: NCI-H226, 48 h
Method in brief: (§1)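 NCI 60-cell-line panel, standard protocol. Cells exposed to compound for two days, growth read by sulforhodamine B staining. Tested at five 10-fold dilutions, top concentration 100 µM, to give dose-response curves.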

[2] = Growth inhibition of human COLO205 cells incubated for 48 hrs by sulforhodamine B assay; conditions: COLO 205, 48 h; method in brief: as §1
[3] = tested on: CCRF-CEM; test: Growth inhibition of human CCRF-CEM cells incubated for 48 hrs by sulforhodamine B assay; method in brief: as §1
[4] = Growth inhibition of human UACC62 cells incubated for 48 hrs by sulforhodamine B assay; conditions: UACC-62, 48 h
Method in brief: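 Tested in the standard NCI 60-cell-line protocol with two-day drug exposure and a sulforhodamine B endpoint. Compounds were first screened at a single final concentration of 10 µM, reported as growth percent. They were then run as five 10-fold dilutions starting from a high concentration of 100 µM to give dose-response curves.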

[5] = tested on: K562; test: Growth inhibition of human K562 cells assessed as cell growth at 10 uM incubated for 48 hrs by sulforhodamine B assay relative to control; conditions: K562, 48 h, read-out: Activity
Method in brief: (§2)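 Run in the standard NCI 60-cell-line screen. Cells were exposed to drug for two days, and the read-out was sulforhodamine B staining. Compound was tested at a single final concentration of 10 µM in every line, and results are reported as growth percent.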

[6] = tested on: KM12; test: Growth inhibition of human KM12 cells incubated for 48 hrs by sulforhodamine B assay; conditions: KM12, 48 h; method in brief: as §1
[7] = tested on: SK-MEL-2; test: Growth inhibition of human SK-MEL-2 cells assessed as cell growth at 10 uM incubated for 48 hrs by sulforhodamine B assay relative to control; conditions: SK-MEL-2, 48 h, read-out: Activity; method in brief: as §2
[8] = tested on: MDA-MB-231; test: Growth inhibition of human MDA-MB-231 cells assessed as cell growth at 10 uM incubated for 48 hrs by sulforhodamine B assay relative to control; conditions: MDA-MB-231, 48 h, read-out: Activity; method in brief: as §2
[9] = tested on: NCI-H322M; test: Growth inhibition of human NCI-H322M cells incubated for 48 hrs by sulforhodamine B assay; method in brief: as §1
[10] = tested on: U-251; test: Growth inhibition of human U251 cells assessed as cell growth at 10 uM incubated for 48 hrs by sulforhodamine B assay relative to control; conditions: U-251, 48 h, read-out: Activity
Method in brief: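 NCI 60-cell line standard protocol, one-dose screen: single final concentration 10 µM, 2-day drug exposure, sulforhodamine B (SRB) endpoint; read-out is growth percent relative to untreated control.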

[11] = tested on: Malme-3M; test: Growth inhibition of human MALME-3M cells assessed as cell growth at 10 uM incubated for 48 hrs by sulforhodamine B assay relative to control; conditions: read-out: Activity; method in brief: as §2
[12] = tested on: MCF7; test: Growth inhibition of human MCF7 cells incubated for 48 hrs by sulforhodamine B assay; conditions: MCF7, 48 h; method in brief: as §1
[13] = Growth inhibition of human HCC2998 cells incubated for 48 hrs by sulforhodamine B assay; conditions: HCC 2998, 48 h; method in brief: as §1
[14] = tested on: SR; test: Growth inhibition of human SR cells assessed as cell growth at 10 uM incubated for 48 hrs by sulforhodamine B assay relative to control; conditions: read-out: Activity; method in brief: as §2
[15] = Growth inhibition of human SW620 cells assessed as cell growth at 10 uM incubated for 48 hrs by sulforhodamine B assay relative to control; conditions: SW-620, 48 h, read-out: Activity; method in brief: as §2
[16] = tested on: M14; test: Growth inhibition of human M14 cells assessed as cell growth at 10 uM incubated for 48 hrs by sulforhodamine B assay relative to control; conditions: M14, 48 h, read-out: Activity; method in brief: as §2
[17] = tested on: ACHN; test: Growth inhibition of human ACHN cells assessed as cell growth at 10 uM incubated for 48 hrs by sulforhodamine B assay relative to control; conditions: read-out: Activity; method in brief: as §2
[18] = Growth inhibition of human RXF393 cells incubated for 48 hrs by sulforhodamine B assay; conditions: RXF 393, 48 h
Method in brief: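 Run in the NCI 60-cell-line protocol, with 2-day drug exposure and sulforhodamine B read-out. Dose-response testing used five 10-fold dilutions starting from a high concentration of 100 µM.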

[19] = tested on: A498; test: Growth inhibition of human A498 cells assessed as cell growth at 10 uM incubated for 48 hrs by sulforhodamine B assay relative to control; conditions: A498, 48 h, read-out: Activity
[20] = tested on: ACHN; test: Growth inhibition of human ACHN cells incubated for 48 hrs by sulforhodamine B assay; method in brief: as §1
[21] = tested on: MDA-MB-468; test: Growth inhibition of human MDA-MB-468 cells assessed as cell growth at 10 uM incubated for 48 hrs by sulforhodamine B assay relative to control; conditions: MDA-MB-468, 48 h, read-out: Activity; method in brief: as §2
[22] = Growth inhibition of human SF295 cells assessed as cell growth at 10 uM incubated for 48 hrs by sulforhodamine B assay relative to control; conditions: SF-295, 48 h, read-out: Activity; method in brief: as §2
[23] = tested on: SK-MEL-5; test: Growth inhibition of human SK-MEL-5 cells incubated for 48 hrs by sulforhodamine B assay; conditions: SK-MEL-5, 48 h; method in brief: as §1
[24] = Growth inhibition of human PC3 cells assessed as cell growth at 10 uM incubated for 48 hrs by sulforhodamine B assay relative to control; conditions: PC-3, 48 h, read-out: Activity; method in brief: as §2
[25] = Growth inhibition of human HCC2998 cells assessed as cell growth at 10 uM incubated for 48 hrs by sulforhodamine B assay relative to control; conditions: HCC 2998, 48 h, read-out: Activity
Method in brief: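 Single-dose screen in the NCI 60-cell-line panel at one final concentration of 10 µM. Two-day drug exposure with a sulforhodamine B endpoint. Values are growth percent for each cell line.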

[26] = Growth inhibition of human DU145 cells incubated for 48 hrs by sulforhodamine B assay; conditions: DU-145, 48 h; method in brief: as §1
[27] = tested on: NCI-H23; test: Growth inhibition of human NCI-H23 cells incubated for 48 hrs by sulforhodamine B assay; conditions: NCI-H23, 48 h; method in brief: as §1
[28] = tested on: SK-MEL-28; test: Growth inhibition of human SK-MEL-28 cells incubated for 48 hrs by sulforhodamine B assay; conditions: SK-MEL-28, 48 h; method in brief: as §1
[29] = read-out: pLC50 (the source's name) (converted)

## CC(C)[C@@]12C[C@@H](NC(=O)CO)[C@@](C)(O1)[C@@H]1CC[C@@H](C)[C@H]1[C@@H]2OC(=O)c1ccc2ccccc2c1
[1]
  GI50: 13.2 µM
  LC50: 85.1 µM
[1]; read-out: pTGI (converted)
  TGI: 33.1 µM
[2]
  GI50: 19.1 µM
[2]; [29]
  CC50: 61.7 µM
[2]; read-out: pTGI (converted)
  TGI: 34.7 µM
[3]
  GI50: 15.8 µM
[3]; [29]
  CC50: 75.9 µM
[3]; read-out: pTGI (converted)
  TGI: 34.7 µM
[4]
  GI50: 13.5 µM
  LC50 (lethal concentration, 50% net cell kill): 55 µM
[4]; read-out: pTGI (converted)
  TGI: 26.9 µM
[5]
  growth at 10 µM: 91.2%
[6]
  GI50: 17.4 µM
  LC50: 61.7 µM
[6]; read-out: pTGI (converted)
  TGI: 32.4 µM
[7]
  growth at 10 µM: 100%
[8]
  growth at 10 µM: 101%
[9]
  GI50: 13.5 µM
  LC50: 52.5 µM
[9]; read-out: pTGI (converted)
  TGI: 26.9 µM
[10]
  growth at 10 µM: 79.3%
[11]
  growth at 10 µM: 85.3%
[12]
  GI50: 15.8 µM
[12]; [29]
  CC50: 72.4 µM
[12]; read-out: pTGI (converted)
  TGI: 33.9 µM
[13]
  GI50: 15.8 µM
  LC50: 57.5 µM
[13]; read-out: pTGI (converted)
  TGI: 30.2 µM
[14]
  growth at 10 µM: 82.5%
[15]
  growth at 10 µM: 96.2%
[16]
  growth at 10 µM: 95.2%
[17]
  growth at 10 µM: 8.4%
[18]
  GI50: 6.17 µM
[18]; [29]
  CC50: 49 µM
[18]; read-out: pTGI (converted)
  TGI: 20.4 µM
[19]
  growth at 10 µM: -15.2%
[20]
  GI50: 5.37 µM
  LC50 (concentration killing 50% of cells): 42.7 µM
[20]; read-out: pTGI (converted)
  TGI: 17 µM
[21]
  growth at 10 µM: 81.5%
[22]
  growth at 10 µM: 82.5%
[23]
  GI50: 16.6 µM
  LC50: 56.2 µM
[23]; read-out: pTGI (converted)
  TGI: 30.9 µM
[24]
  growth at 10 µM: 66.9%
[25]
  growth at 10 µM: 105%
[26]
  GI50: 16.2 µM
[26]; [29]
  CC50: 56.2 µM
[26]; read-out: pTGI (converted)
  TGI: 30.2 µM
[27]
  GI50: 14.1 µM
  LC50: 57.5 µM
[27]; read-out: pTGI (converted)
  TGI: 28.2 µM
[28]
  GI50: 16.6 µM
  LC50: 57.5 µM
[28]; read-out: pTGI (converted)
  TGI: 30.9 µM
